According to ChEMBL document CHEMBL1157618, “Noncovalent tripeptidyl benzyl- and cyclohexyl-amine inhibitors of the cysteine protease caspase-1” (J Med Chem, 2010):

Columns and labels:
[1] = molecular target: T1, Caspase-1 (Homo sapiens, UniProt P29466); test: Inhibition of human recombinant caspase 1
T1 sequence (P29466 whole entry): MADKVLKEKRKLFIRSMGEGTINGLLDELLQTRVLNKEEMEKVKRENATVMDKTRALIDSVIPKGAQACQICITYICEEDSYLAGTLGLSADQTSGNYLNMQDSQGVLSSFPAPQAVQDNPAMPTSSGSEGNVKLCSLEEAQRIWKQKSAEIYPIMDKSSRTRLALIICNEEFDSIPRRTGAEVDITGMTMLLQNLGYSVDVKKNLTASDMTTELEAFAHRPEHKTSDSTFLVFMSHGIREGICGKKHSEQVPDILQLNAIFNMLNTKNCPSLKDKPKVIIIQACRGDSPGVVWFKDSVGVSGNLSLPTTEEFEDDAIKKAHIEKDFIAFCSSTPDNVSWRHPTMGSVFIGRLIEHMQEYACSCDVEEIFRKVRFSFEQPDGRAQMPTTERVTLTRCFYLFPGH
Summary of the method: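 Recombinant human caspase-1 stored at -80 °C as aliquots and used at 1:20 dilution; enzyme preincubated with inhibitor (Ki determinations). Substrate Ac-Trp-Glu-His-Asp-AMC, 5 μM final. AMC release followed kinetically, excitation 380 nm, emission 460 nm.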

[2] = molecular target: Caspase-8 (Homo sapiens, UniProt Q14790); test: Inhibition of caspase 8
Caspase-8, sequence (Q14790 217-374 limits assumed): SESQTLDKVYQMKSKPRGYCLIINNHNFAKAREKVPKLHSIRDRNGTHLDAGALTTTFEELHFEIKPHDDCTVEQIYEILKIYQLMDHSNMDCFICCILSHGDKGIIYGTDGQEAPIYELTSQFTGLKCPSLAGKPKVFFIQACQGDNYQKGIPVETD
Caspase-8, sequence (Q14790 385-479 limits assumed): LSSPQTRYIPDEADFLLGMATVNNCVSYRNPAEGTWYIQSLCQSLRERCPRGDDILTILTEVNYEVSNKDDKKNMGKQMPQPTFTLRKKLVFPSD

| SMILES | Ki [1] | IC50 [2] | IC50 [1] |
| --- | --- | --- | --- |
| CC(C)[C@H](NC(=O)c1ccc2ccccc2c1)C(=O)N[C@@H](C)C(=O)N[C@H](CNCc1ccc(C(N)=O)cc1)CC(=O)O | 1820 nM | – | – |
| CC(C)[C@H](NC(=O)c1ccc2ccccc2c1)C(=O)N[C@@H](C)C(=O)N[C@H](CNCc1ccc2c(c1)OCO2)CC(=O)O | 209 nM | – | – |
| CC(C)[C@H](NC(=O)c1ccc2ccccc2c1)C(=O)N[C@@H](C)C(=O)N[C@@H](CC(=O)O)CN(C)C1CCCCC1 | 128 nM | – | – |
| CC(C)[C@H](NC(=O)c1ccc2ccccc2c1)C(=O)N[C@@H](C)C(=O)N[C@H](C=O)CC(=O)O | – | – | 0.2 nM |
| CC(C)[C@H](NC(=O)c1ccc2ccccc2c1)C(=O)N[C@@H](C)C(=O)N[C@H](CNC1CCCCC1)CC(=O)O | 945 nM | – | – |
| CC(C)[C@H](NC(=O)c1ccc2ccccc2c1)C(=O)N[C@@H](C)C(=O)N[C@H](CCCc1ccccc1)CC(=O)O | > 50000 nM | – | – |
| CC(C)[C@H](NC(=O)c1ccc2ccccc2c1)C(=O)N[C@@H](C)C(=O)N[C@@H](CC(=O)O)CN(C)Cc1ccccc1 | 1890 nM | – | – |

Continued, values first:

| Ki [1] | IC50 [2] | IC50 [1] | SMILES |
| --- | --- | --- | --- |
| 47 nM | 100000 nM | – | CC(C)[C@H](NC(=O)c1ccc2ccccc2c1)C(=O)N[C@@H](C)C(=O)N[C@H](CNCc1ccccc1O)CC(=O)O |
| 1370 nM | – | – | CC(C)[C@H](NC(=O)c1ccc2ccccc2c1)C(=O)N[C@@H](C)C(=O)N[C@H](CNCc1ccc(O)cc1)CC(=O)O |
| 600 nM | – | – | CC(C)[C@H](NC(=O)c1ccc2ccccc2c1)C(=O)N[C@@H](C)C(=O)N[C@H](CNCc1ccccc1)CC(=O)O |
| 1200 nM | – | – | CC(C)[C@H](NC(=O)c1ccc2ccccc2c1)C(=O)N[C@@H](C)C(=O)N[C@H](CNCc1ccccc1F)CC(=O)O |
| 965 nM | – | – | COc1ccccc1CNC[C@H](CC(=O)O)NC(=O)[C@H](C)NC(=O)[C@@H](NC(=O)c1ccc2ccccc2c1)C(C)C |
